Inhibition in vivo, Activity and IC50 data for three molecules are collected here from ChEMBL document CHEMBL2010692, “Inhibitory effect of novel S,N-bisphosphonates on some carcinoma cell lines, osteoarthritis, and chronic inflammation” (Eur J Med Chem, 2012).

Data set [1] concerns Rattus norvegicus. Put plainly: Antiarthritic activity in complete Freund's adjuvant-induced rat arthritis model assessed as reduction of paw volume in injected paw at 20 mg/kg, sc qd for 28 days. The data set is classed as functional. Conditions: 672 h, route subcutaneous. The method, boiled down: (§1)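 Rat adjuvant-induced polyarthritis. Compounds were dissolved or suspended in sterile saline, sonicated as needed, brought to pH 7.0 with NaOH, and kept as frozen aliquots, fresh each dosing day. Dosing was sc once daily for 28 days, by body weight. The arthritic control group got vehicle sc. Injected and noninjected hindpaw volumes were measured on day 28 by mercury displacement plethysmography and expressed as % inhibition.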

Data set [2] relates to Mus musculus. The data set can be described thus: Antiinflammatory activity in methylated bovine serum albumin sensitized delayed-type hypersensitivity granuloma mouse model assessed as reduction of granuloma wet weight at 25 mg/kg, sc qd for 9 days. The format is functional. Conditions: 216 h, route subcutaneous. The method, boiled down:
(§2)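 Groups of 10 female mice (25 g) were sensitized sc over the inguinal lymph node with mBSA emulsion in saline, Freund's incomplete adjuvant and dextran. Three weeks later, two 6-mm hydroxyapatite discs soaked in mBSA (30 mg/mL saline) were implanted sc in the dorsum. Compounds at pH 7.4 were given sc into the scruff at 0.1 mL/10 g, daily from implantation to day 9. Granuloma wet and dry weights were recorded as % inhibition.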

Data set [3] has as its system Mus musculus. Put plainly: Antiinflammatory activity in methylated bovine serum albumin sensitized delayed-type hypersensitivity granuloma mouse model assessed as reduction of granuloma dry weight at 100 mg/kg, sc qd for 9 days. The data set is classed as functional. Conditions: 216 h, route subcutaneous. A digest of the protocol: as §2
The subject of data set [4] is Mus musculus. Put plainly: Toxicity in albino mouse assessed as mortality at 500 to 1000 mg/kg, […] after 24 hrs. The data set is classed as organism-based. Set-up: dose 500-1000 mg/kg. The settings on record: in vivo. The method, boiled down:
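Albino mice (20-25 g) were split into 6 groups of 8. Compounds were given at 500, 750 and 1000 mg/kg; controls received buffer only. Toxic symptoms, mortality and postmortem findings were recorded 24 h after administration. LD50 was calculated by the Dm − Σ(z×d)/n formula.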

In data set [5] the test system is Mus musculus. Put plainly: Antiinflammatory activity in methylated bovine serum albumin sensitized delayed-type hypersensitivity granuloma mouse model assessed as reduction of granuloma dry weight at 25 mg/kg, sc qd for 9 days. The data set is classed as functional. The settings on record: 216 h, route subcutaneous. A digest of the protocol:
as §2

Data set [6] has as its system Rattus norvegicus. The data set can be described thus: Antiarthritic activity in complete Freund's adjuvant-induced rat arthritis model assessed as reduction of paw volume in non-injected paw at 20 mg/kg, sc qd for 28 days. The format is functional. The settings on record: 672 h, route subcutaneous. A digest of the protocol: as §1
Data set [7] deals with HCT-116. The data set can be described thus: Cytotoxicity against human HCT116 cells after 48 hrs by SRB assay. The format is functional, cell-based. Conditions: HCT-116, 48 h. A digest of the protocol: (§3)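 Cells were seeded at 10^4 per well and allowed to attach for 24 h. They were then exposed to four compound concentrations (5, 12.5, 25, 50), each in triplicate wells, for 48 h at 37 °C in 5% CO2. Cells were fixed and stained with sulforhodamine B, washed with acetic acid, and bound dye was recovered in Tris-EDTA pH 7.4 and read on a plate reader. IC50 was taken from survival curves using the triplicate means.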

Data set [8] relates to Mus musculus. The data set can be described thus: Antiinflammatory activity in methylated bovine serum albumin sensitized delayed-type hypersensitivity granuloma mouse model assessed as reduction of granuloma wet weight at 100 mg/kg, sc qd for 9 days. The data set is classed as functional. The settings on record: 216 h, route subcutaneous. A digest of the protocol:
as §2

For data set [9], the system named is Mus musculus. Put plainly: Antiinflammatory activity in methylated bovine serum albumin sensitized delayed-type hypersensitivity granuloma mouse model assessed as reduction of granuloma wet weight at 60 mg/kg, sc qd for 9 days. The format is functional. The settings on record: 216 h, route subcutaneous. A digest of the protocol: as §2
The test system of data set [10] is Mus musculus. Put plainly: Toxicity in albino mouse assessed as toxic symptoms at 500 to 1000 mg/kg, ip after 24 hrs. The settings on record: in vivo.
The subject of data set [11] is Rattus norvegicus. Put plainly: Antiarthritic activity in complete Freund's adjuvant-induced rat arthritis model assessed as reduction of paw volume in non-injected paw at 30 mg/kg, sc qd for 28 days. Conditions: 672 h, route subcutaneous. The data set is classed as functional. A digest of the protocol: as §1
The subject of data set [12] is Rattus norvegicus. The data set can be described thus: Antiarthritic activity in complete Freund's adjuvant-induced rat arthritis model assessed as reduction of paw volume in non-injected paw at 10 mg/kg, sc qd for 28 days. The format is functional. The settings on record: 672 h, route subcutaneous. The method, boiled down: as §1
For data set [13], the system named is Rattus norvegicus. Put plainly: Antiarthritic activity in complete Freund's adjuvant-induced rat arthritis model assessed as reduction of paw volume in injected paw at 50 mg/kg, sc qd for 28 days. Conditions: 672 h, route subcutaneous. The format is functional. The method, boiled down: as §1
Data set [14] deals with MCF7. The data set can be described thus: Cytotoxicity against human MCF7 cells after 48 hrs by SRB assay. The data set is classed as functional, cell-based. Conditions: MCF7, 48 h. The method, boiled down: as §3
Data set [15] concerns HepG2. Put plainly: Cytotoxicity against human HepG2 cells after 48 hrs by SRB assay. The data set is classed as functional, cell-based. The settings on record: HepG2, 48 h. A digest of the protocol:
as §3
A general note: In SRB staining, fixed cells bind dye roughly in proportion to their protein.

Data set [16] has as its system Rattus norvegicus. Put plainly: Antiarthritic activity in complete Freund's adjuvant-induced rat arthritis model assessed as reduction of paw volume in injected paw at 30 mg/kg, sc qd for 28 days. Conditions: 672 h, route subcutaneous. The format is functional. A digest of the protocol:
as §1

Data set [17] has as its system Rattus norvegicus. The data set can be described thus: Antiarthritic activity in complete Freund's adjuvant-induced rat arthritis model assessed as reduction of paw volume in non-injected paw at 50 mg/kg, sc qd for 28 days. The data set is classed as functional. The settings on record: 672 h, route subcutaneous. The method, boiled down: as §1
Data set [18] deals with Rattus norvegicus. The data set can be described thus: Antiarthritic activity in complete Freund's adjuvant-induced rat arthritis model assessed as reduction of paw volume in injected paw at 10 mg/kg, sc qd for 28 days. The format is functional. The settings on record: 672 h, route subcutaneous. A digest of the protocol: as §1
For data set [19], the system named is HeLa. The data set can be described thus: Cytotoxicity against human HeLa cells after 48 hrs by SRB assay. The format is functional, cell-based. A digest of the protocol:
as §3

Data set [20] deals with Mus musculus. Put plainly: Antiinflammatory activity in methylated bovine serum albumin sensitized delayed-type hypersensitivity granuloma mouse model assessed as reduction of granuloma dry weight at 60 mg/kg, sc qd for 9 days. The format is functional. Conditions: 216 h, route subcutaneous. A digest of the protocol: as §2

Each structure is given as a SMILES string.

What is called inhibition in vivo is the drop in the measured response relative to a control, in per cent. The IC50 is the point on the concentration scale where inhibition reaches its midpoint. The low end stands for greater potency in that assay, the high end for weaker potency in that assay.

For `CCOP(=O)(OCC)C1(P(=O)(OCC)OCC)C(=S)c2ccccc2N1C`, the inhibition in vivo at 20 mg/kg was 23% in [1] and 55% in data set [6]. Further, the results for the inhibition in vivo at 25 mg/kg in [2] and in data set [5] were 33% and 36%, respectively. Moreover, the inhibition in vivo at 100 mg/kg in data set [3] was found to be 48%; in [8], 38%. Further, the Activity result in data set [4] and in data set [10] was “Non-toxic” each time. The IC50 in [7] was found to be 8.27 µM; in data set [14], 16.5 µM; in data set [15] it was 14.7 µM; in data set [19] it was 15.2 µM. The inhibition in vivo at 60 mg/kg in data set [9] and in [20] was 45% throughout. Also, the inhibition in vivo at 30 mg/kg in [11] is 70%; in data set [16], 32%. Also, the inhibition in vivo at 10 mg/kg is 45% in data set [12] and 15% in data set [18]. Moreover, the inhibition in vivo at 50 mg/kg in [13] is 30%; in data set [17], 68%.
As to `CCOP(=O)(OCC)C1(P(=O)(OCC)OCC)C(=S)c2ccccc2N=C1c1ccccc1`, the inhibition in vivo at 20 mg/kg in data set [1] amounted to 12%; in data set [6] it was 60%. Besides, the results for the inhibition in vivo at 25 mg/kg in data set [2] and in [5] were 13% and 22%, respectively. The inhibition in vivo at 100 mg/kg in data set [3] was 48%; in data set [8], 43%. Also, the IC50 in data set [7] was 22.8 µM; in [14] it was 15.6 µM; in [15] it was 20.4 µM; in data set [19] it was 27.1 µM. Moreover, the inhibition in vivo at 60 mg/kg in data set [9] is 35%; in data set [20] it was 32%. In addition, the inhibition in vivo at 30 mg/kg in [11] turned out to be 68%; in data set [16], 30%. For the same molecule, the inhibition in vivo at 10 mg/kg in data set [12] was 40%; in [18], less than 5%. For the same molecule, the inhibition in vivo at 50 mg/kg in data set [13] came to 28%; in data set [17], 70%.
On to `CCOP(=O)(OCC)C1(P(=O)(OCC)OCC)N=C(c2ccc(C)cc2)c2ccccc2C1=S`, for which the IC50 in [7] came to 18.3 µM; in [14], 30.4 µM; in [15] it was 25.2 µM; in data set [19], 26.7 µM.
